Read-outs that look alike come from different tables or passages of the source. Each block holds one molecule with its values, some of them ahead of it.
Assays:
[1] = biological target: GFP-Sc-Dyn V2391S/M2732S (AAA3_V-S/AAA4_M-S) (Saccharomyces cerevisiae, UniProt P36022, M2732S/V2391S); experiment: Microscale thermophoresis; format: binding; conditions: read-out: EC50, AMPPNP binding to AAA3_V-S/AAA4_M-S (MST); mean ± 95% CI, n=3
[2] = biological target: T1, GFP-Sc-Dyn (Saccharomyces cerevisiae, UniProt P36022); experiment: Microscale thermophoresis; format: binding, S. cerevisiae
[3] = biological target: T2, Hs-dynein 1 (Homo sapiens, UniProt Q14204); conditions: ref Steinman et al., 2017; cited from earlier work
[4] = biological target: T2, Hs-dynein 1; conditions: read-out: IC50, inhibition of Hs-dynein 1; ref Steinman et al., 2017; cited from earlier work
[5] = biological target: T3, Sc-Dyn-lyso (Saccharomyces cerevisiae, UniProt P36022); experiment: Microscale thermophoresis; format: binding, S. cerevisiae; conditions: n=2, negative control
T3 sequence (P36022 1758-2992 limits assumed): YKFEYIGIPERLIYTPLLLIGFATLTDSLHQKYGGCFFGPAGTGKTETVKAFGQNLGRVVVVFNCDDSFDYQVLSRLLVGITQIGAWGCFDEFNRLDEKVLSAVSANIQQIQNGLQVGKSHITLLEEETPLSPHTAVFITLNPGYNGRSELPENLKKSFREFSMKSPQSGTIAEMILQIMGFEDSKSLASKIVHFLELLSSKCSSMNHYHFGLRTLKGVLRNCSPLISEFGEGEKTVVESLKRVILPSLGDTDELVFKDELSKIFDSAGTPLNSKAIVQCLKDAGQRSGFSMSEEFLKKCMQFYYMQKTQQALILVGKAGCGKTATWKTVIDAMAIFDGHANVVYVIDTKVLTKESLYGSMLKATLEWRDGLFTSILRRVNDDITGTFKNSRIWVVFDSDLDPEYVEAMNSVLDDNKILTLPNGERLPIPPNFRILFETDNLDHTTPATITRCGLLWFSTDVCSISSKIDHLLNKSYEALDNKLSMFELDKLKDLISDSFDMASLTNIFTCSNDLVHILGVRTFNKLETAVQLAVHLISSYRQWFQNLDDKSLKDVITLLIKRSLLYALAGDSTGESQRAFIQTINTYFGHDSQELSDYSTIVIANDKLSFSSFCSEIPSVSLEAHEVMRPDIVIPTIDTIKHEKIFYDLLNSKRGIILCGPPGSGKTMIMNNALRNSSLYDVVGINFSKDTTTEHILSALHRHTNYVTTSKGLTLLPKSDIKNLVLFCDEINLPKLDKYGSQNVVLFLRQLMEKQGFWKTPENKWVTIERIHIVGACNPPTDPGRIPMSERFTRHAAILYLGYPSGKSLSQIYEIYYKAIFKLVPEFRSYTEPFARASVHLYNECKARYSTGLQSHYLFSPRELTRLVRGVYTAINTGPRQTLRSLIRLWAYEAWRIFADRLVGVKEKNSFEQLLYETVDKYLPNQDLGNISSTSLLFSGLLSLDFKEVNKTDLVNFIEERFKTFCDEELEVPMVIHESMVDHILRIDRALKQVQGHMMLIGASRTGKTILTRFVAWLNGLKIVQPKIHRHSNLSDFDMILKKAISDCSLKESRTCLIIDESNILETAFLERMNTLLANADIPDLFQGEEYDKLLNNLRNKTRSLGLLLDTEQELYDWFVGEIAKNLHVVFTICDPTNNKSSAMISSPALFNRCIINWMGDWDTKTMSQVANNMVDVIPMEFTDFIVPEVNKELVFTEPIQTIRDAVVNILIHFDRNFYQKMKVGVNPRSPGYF
T3 sequence (P36022 3301-4092 limits assumed): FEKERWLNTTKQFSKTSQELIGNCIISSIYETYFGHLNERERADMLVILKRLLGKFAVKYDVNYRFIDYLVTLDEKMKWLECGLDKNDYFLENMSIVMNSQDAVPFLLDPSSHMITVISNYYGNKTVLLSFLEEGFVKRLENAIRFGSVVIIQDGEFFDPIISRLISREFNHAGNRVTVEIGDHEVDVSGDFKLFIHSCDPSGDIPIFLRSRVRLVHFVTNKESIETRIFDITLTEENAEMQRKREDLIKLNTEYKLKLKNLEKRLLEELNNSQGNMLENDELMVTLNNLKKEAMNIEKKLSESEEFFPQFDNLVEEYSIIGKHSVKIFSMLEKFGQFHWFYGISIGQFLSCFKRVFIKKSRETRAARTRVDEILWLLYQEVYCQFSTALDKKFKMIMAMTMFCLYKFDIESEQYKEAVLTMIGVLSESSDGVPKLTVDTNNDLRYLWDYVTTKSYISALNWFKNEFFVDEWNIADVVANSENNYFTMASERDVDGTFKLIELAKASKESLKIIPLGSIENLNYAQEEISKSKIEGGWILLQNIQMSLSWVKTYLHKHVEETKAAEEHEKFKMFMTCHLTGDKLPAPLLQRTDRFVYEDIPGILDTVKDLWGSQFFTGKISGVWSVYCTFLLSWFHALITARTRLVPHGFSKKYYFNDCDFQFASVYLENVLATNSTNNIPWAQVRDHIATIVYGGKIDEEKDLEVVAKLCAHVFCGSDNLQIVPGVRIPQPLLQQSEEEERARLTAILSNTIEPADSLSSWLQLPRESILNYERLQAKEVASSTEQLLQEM

[6] = biological target: T2, Hs-dynein 1; experiment: Radioactive ATPase assay, basal ATPase activity of Hs-dynein 1; format: biochemical; conditions: for Inhibition of Hs-dynein 1 basal ATPase activity (in words): compounds tested at 20 μM, 1 mM MgATP, no microtubules, n=2
Method in brief: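 Hs-dynein 1 motor construct (N-terminal His6, aa 1320–4646) at 30 nM, without microtubules. Radioactive ATPase reaction ran for 45 min with test compound. Percent inhibition was obtained by normalising the ATPase rate with compound to DMSO control.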

[7] = biological target: Sc-DynGST (Saccharomyces cerevisiae, UniProt P36022); experiment: Single-molecule motility assay; format: biochemical, S. cerevisiae; conditions: single-molecule
[8] = biological target: T1, GFP-Sc-Dyn; experiment: Microtubule gliding assay; format: biochemical, S. cerevisiae; conditions: 25 μM compound
[9] = biological target: T1, GFP-Sc-Dyn; experiment: NADH-coupled steady-state ATPase assay, GFP-Sc-Dyn basal ATPase; format: biochemical, S. cerevisiae
[10] = biological target: T2, Hs-dynein 1; experiment: Radioactive ATPase assay, microtubule-stimulated ATPase activity of Hs-dynein 1; format: biochemical
Method in brief: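 Radioactive ATPase assay with Hs-dynein 1 (His6, aa 1320–4646; 30 nM) in the presence of microtubules. Reaction time was 45 min, and rates with test compound were normalised to DMSO control.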

[11] = biological target: Mm-VCP/p97 (Mus musculus, UniProt Q01853); experiment: NADH-coupled steady-state ATPase assay, Mm-VCP/p97; format: biochemical, M. musculus; conditions: 20 μM, 1 mM MgATP
[12] = biological target: Dm-spastin (Drosophila melanogaster, UniProt Q8I0P1, DEL311-372); experiment: NADH-coupled steady-state ATPase assay, Dm-spastin; format: biochemical, D. melanogaster; conditions: 20 μM, 1 mM MgATP
[13] = biological target: T4, Hs-FIGL1 (Homo sapiens, UniProt Q6PIW4); experiment: NADH-coupled steady-state ATPase assay, Hs-FIGL1; format: biochemical, H. sapiens; conditions: read-out: Inhibition of ATPase activity, Hs-FIGL1
T4 sequence (Q6PIW4 288-674): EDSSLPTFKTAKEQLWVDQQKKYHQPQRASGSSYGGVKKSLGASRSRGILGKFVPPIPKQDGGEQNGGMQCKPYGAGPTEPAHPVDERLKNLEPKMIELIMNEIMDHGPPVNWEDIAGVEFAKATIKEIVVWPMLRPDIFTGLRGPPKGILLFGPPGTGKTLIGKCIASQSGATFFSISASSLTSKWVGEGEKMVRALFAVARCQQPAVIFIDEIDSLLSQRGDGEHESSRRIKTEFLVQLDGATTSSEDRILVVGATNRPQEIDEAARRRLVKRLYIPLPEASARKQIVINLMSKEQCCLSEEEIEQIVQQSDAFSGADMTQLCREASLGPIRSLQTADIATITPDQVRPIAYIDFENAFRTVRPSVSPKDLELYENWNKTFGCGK
Method in brief: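 Recombinant Hs-FIGL1 (50 nM; E. coli-expressed) in 25 mM Na-MES pH 6.5, 70 mM KOAc, 20 mM (NH4)2SO4, 5 mM Mg(OAc)2, 1 mM TCEP, 0.01% Triton X-100, with NADH/PEP/pyruvate kinase/lactate dehydrogenase coupling system. Protein preincubated 10 min at RT with test compound, then MgATP added. NADH fluorescence (ex 340, em 440 nm) slope converted to ATPase rate with an ADP standard curve.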

[14] = biological target: Sc-Dyn-lyso (Saccharomyces cerevisiae, UniProt P36022); experiment: NADH-coupled steady-state ATPase assay, Sc-Dyn-lyso; format: biochemical, S. cerevisiae
Method in brief: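 Ten-dose DMSO serial dilution of test compound (stock top 4 mM) was preincubated 10 min at RT. MgATP (10 mM stock) started the reaction, and NADH fluorescence slopes were converted via an ADP standard curve.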

[15] = biological target: Xl-katanin (Xenopus laevis, UniProt Q9PUL2); experiment: NADH-coupled steady-state ATPase assay, Xl-katanin; format: biochemical, X. laevis; conditions: 20 μM, 1 mM MgATP
Method in brief: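 Recombinant Xl-katanin (50 nM; E. coli, MBP-trap, MonoQ and gel filtration) in 25 mM K-HEPES pH 7.5, 70 mM KCl, 20 mM (NH4)2SO4, 5 mM MgCl2, 2.5 mM DTT, 0.01% Triton X-100 plus NADH-coupled regeneration mix. After 10 min RT preincubation with test compound, MgATP started the reaction. The fluorescence decrease rate (340/440 nm) was converted to ATPase rate using an ADP standard curve.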

T2 sequence (Q14204 1320-4646): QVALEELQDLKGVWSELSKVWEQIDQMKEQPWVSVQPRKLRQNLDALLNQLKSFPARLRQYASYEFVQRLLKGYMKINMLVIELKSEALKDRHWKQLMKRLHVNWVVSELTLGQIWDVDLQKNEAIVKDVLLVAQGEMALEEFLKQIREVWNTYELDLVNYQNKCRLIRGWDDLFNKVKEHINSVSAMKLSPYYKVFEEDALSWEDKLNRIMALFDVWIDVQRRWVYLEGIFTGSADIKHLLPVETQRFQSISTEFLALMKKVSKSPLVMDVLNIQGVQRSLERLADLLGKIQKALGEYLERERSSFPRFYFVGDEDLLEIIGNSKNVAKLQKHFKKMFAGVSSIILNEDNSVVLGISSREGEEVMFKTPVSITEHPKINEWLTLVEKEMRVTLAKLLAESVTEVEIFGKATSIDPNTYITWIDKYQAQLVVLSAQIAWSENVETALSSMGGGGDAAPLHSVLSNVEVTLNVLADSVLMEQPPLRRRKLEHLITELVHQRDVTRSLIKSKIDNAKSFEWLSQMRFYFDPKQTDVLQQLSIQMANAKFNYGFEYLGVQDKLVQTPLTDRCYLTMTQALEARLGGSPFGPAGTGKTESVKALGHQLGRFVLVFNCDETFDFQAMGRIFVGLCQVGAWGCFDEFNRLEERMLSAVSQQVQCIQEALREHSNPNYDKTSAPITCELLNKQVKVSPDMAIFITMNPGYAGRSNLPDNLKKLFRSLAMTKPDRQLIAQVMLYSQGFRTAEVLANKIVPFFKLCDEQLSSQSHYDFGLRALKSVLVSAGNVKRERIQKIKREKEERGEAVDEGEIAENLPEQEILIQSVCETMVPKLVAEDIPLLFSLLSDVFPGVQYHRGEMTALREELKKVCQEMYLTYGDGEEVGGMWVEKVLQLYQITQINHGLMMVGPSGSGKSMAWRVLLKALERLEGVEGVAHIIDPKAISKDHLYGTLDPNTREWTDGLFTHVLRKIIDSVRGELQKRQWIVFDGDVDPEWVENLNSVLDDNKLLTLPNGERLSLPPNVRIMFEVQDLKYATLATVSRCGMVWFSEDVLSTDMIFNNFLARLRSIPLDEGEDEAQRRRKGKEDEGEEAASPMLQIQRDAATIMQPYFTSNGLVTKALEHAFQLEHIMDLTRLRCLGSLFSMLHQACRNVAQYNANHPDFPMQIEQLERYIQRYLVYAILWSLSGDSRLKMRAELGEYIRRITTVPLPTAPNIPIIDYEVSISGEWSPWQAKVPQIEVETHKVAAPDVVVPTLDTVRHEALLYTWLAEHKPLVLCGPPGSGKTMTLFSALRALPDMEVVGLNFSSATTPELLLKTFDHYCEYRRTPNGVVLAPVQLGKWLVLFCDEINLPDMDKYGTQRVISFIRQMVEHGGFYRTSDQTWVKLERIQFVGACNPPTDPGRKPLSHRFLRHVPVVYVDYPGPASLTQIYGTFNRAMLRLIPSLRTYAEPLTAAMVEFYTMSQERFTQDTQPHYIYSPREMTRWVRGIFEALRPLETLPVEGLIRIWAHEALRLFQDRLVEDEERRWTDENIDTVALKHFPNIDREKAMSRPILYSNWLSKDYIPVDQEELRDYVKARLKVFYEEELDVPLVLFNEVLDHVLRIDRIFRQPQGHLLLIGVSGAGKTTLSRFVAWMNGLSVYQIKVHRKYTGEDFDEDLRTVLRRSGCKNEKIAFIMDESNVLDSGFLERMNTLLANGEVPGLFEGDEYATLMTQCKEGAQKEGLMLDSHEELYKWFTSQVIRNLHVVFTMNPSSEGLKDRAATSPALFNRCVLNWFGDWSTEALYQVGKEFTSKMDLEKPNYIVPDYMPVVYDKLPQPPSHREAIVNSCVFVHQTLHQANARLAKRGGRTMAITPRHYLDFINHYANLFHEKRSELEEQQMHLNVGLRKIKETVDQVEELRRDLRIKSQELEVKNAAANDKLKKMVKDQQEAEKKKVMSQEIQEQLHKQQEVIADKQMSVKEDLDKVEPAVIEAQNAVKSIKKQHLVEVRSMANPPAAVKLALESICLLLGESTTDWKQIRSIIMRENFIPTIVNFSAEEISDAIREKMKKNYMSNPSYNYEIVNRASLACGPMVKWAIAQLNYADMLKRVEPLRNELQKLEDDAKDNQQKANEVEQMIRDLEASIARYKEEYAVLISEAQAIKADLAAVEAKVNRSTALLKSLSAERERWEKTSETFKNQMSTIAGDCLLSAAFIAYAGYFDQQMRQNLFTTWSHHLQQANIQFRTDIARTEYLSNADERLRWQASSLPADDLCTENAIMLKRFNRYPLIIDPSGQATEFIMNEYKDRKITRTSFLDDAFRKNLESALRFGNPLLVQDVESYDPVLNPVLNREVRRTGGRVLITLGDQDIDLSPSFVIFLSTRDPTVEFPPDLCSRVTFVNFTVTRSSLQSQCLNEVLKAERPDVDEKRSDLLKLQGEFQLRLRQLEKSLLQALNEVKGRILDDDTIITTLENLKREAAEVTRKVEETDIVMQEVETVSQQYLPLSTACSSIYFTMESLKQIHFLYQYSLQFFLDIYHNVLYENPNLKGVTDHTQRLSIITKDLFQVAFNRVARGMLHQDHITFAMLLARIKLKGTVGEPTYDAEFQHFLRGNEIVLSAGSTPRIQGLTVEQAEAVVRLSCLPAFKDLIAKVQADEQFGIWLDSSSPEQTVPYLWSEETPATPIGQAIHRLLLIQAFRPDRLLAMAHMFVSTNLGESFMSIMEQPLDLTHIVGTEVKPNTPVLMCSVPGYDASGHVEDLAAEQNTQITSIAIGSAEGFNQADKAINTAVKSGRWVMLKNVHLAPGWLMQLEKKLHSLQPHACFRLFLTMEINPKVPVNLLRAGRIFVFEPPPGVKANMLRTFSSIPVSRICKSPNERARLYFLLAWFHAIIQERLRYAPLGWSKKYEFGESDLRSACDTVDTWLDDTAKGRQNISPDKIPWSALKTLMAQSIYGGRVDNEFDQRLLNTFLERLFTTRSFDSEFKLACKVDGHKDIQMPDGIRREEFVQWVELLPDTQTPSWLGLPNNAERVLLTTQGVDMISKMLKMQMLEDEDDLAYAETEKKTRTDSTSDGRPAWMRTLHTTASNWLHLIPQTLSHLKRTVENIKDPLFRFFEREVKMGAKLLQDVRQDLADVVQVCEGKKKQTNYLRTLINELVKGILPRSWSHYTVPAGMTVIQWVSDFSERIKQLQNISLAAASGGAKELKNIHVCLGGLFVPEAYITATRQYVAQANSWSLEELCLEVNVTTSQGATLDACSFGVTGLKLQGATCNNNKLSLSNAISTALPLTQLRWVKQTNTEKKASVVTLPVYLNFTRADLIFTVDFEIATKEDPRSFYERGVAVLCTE
Sequence of Xl-katanin (Q9PUL2 whole entry): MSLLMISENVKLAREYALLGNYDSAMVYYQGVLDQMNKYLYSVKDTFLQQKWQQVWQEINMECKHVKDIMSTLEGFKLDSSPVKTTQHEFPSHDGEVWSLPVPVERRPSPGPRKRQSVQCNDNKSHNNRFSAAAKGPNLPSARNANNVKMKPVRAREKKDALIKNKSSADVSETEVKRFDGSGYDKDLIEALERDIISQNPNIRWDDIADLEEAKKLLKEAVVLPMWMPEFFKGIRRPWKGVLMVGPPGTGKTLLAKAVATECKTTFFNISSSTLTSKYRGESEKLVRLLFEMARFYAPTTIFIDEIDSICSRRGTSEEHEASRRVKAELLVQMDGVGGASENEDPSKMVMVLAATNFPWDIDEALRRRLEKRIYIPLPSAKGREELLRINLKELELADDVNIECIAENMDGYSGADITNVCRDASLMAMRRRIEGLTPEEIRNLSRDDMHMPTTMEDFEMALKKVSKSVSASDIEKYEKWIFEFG
Sequence of Mm-VCP/p97 (Q01853 whole entry): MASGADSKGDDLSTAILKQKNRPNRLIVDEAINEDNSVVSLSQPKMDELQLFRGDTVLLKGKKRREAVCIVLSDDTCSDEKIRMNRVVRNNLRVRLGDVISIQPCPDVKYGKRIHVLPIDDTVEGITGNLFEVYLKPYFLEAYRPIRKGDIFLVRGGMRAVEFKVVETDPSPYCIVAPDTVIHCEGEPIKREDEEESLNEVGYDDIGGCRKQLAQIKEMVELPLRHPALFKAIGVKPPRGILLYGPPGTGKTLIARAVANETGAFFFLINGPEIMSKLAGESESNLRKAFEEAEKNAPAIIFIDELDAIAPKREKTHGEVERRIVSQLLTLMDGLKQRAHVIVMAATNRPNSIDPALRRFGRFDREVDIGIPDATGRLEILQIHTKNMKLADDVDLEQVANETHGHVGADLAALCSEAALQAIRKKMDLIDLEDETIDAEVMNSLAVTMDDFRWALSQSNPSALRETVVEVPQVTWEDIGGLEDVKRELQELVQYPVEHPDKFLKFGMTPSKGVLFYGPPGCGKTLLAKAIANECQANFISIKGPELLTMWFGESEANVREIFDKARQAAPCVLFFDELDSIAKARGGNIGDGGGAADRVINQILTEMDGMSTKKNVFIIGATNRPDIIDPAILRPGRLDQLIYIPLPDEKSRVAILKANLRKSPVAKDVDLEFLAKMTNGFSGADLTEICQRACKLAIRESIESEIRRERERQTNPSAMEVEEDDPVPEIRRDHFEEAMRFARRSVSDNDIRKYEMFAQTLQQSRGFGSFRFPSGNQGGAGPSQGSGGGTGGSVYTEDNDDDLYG

Structure (SMILES): Nc1ncnc2c1ncn2[C@@H]1O[C@H](COP(=O)(O)OP(=O)(O)NP(=O)(O)O)[C@@H](O)[C@H]1O [AMPPNP, adenylyl imidodiphosphate, reference compound]
EC50 [1]: 180 ± 78 µM
EC50 ([2]; read-out: EC50, AMPPNP binding to GFP-Sc-Dyn (MST), mean ± 95% CI, n=3, 60% MST power): 25 ± 20 µM

Structure (SMILES): N#CC(=C(O)c1ccc(Cl)cc1Cl)c1nc2cc(Cl)ccc2c(=O)[nH]1 [compound 1, ciliobrevin D]
Inhibition of dynein's basal ATPase activity (in words) [3]: does not

Structure (SMILES): N#Cc1c(C2(c3ccc(Cl)cc3)CC2)nn2c1[nH]c(=O)c1cc(I)ccc12 [compound 2, dynapyrazole-A]
IC50 [4]: ~10 µM

Structure (SMILES): COc1c[nH]c2c(C#N)c(C3(c4ccc(Cl)cc4)CC3)nn2c1=O [compound 6, 2-[1-(4-chlorophenyl)cyclopropyl]-6-methoxy-7-oxo-4H-pyrazolo[1,5-a]pyrimidine-3-carbonitrile]
Binding to Sc-Dyn-lyso (MST, in words) [5]: did not bind
Inhibition of Hs-dynein 1 basal ATPase activity (in words) [6]: does not inhibit
Effect on landing rate (in words) [7]: not sensitive
Effect on dynein processivity (run length) (in words) ([7]; 0-50 μM compound): not sensitive
Effect on dynein velocity (in words) ([7]; 0-50 μM compound): not sensitive
Effect on microtubule gliding (in words) [8]: comparable to DMSO
Microtubule gliding velocity, 30 minutes after treatment ([8]; 1% DMSO, 1 mM Mg-ATP, mean ± SD): 66 ± 21
Binding to GFP-Sc-Dyn (MST, in words) ([2]; control compound): could not detect binding

Inhibition of Hs-dynein 1 basal ATPase activity (in words) [6]: less active
Structure (SMILES): N#Cc1c(C2(c3ccc(Cl)cc3)CC2)nn2c(=O)c(Oc3ccccc3Cl)c[nH]c12 [compound 13, 6-(2-chlorophenoxy)-2-[1-(4-chlorophenyl)cyclopropyl]-7-oxo-4H-pyrazolo[1,5-a]pyrimidine-3-carbonitrile]

Inhibition of Hs-dynein 1 basal ATPase activity (in words) [6]: less active
Structure (SMILES): COc1cccc(Oc2c[nH]c3c(C#N)c(C4(c5ccc(Cl)cc5)CC4)nn3c2=O)c1 [compound 16, 2-[1-(4-chlorophenyl)cyclopropyl]-6-(3-methoxyphenoxy)-7-oxo-4H-pyrazolo[1,5-a]pyrimidine-3-carbonitrile]

Inhibition of Hs-dynein 1 basal ATPase activity (in words) [6]: less active
Structure (SMILES): N#Cc1c(C2(c3ccc(Cl)cc3)CC2)nn2c(=O)c(Oc3ccc(Cl)cc3)c[nH]c12 [compound 17, 6-(4-chlorophenoxy)-2-(1-(4-chlorophenyl)cyclopropyl)-7-oxo-4,7-dihydropyrazolo[1,5-a]pyrimidine-3-carbonitrile]

Structure (SMILES): N#Cc1c(C2(c3ccc(Cl)cc3)CC2)nn2c(=O)c(Oc3cccc(Cl)c3)c[nH]c12 [compound 19, 6-(3-chlorophenoxy)-2-[1-(4-chlorophenyl)cyclopropyl]-7-oxo-4H-pyrazolo[1,5-a]pyrimidine-3-carbonitrile]
IC50 [6]: 17 ± 2.3 µM
Inhibition of Hs-dynein 1 basal ATPase activity (in words) [6]: most active
IC50 [9]: 10 ± 1.2 µM
IC50 [10]: ~30 µM
Reduction of ATPase activity, Mm-VCP [11]: < 25%
Reduction of ATPase activity, Dm-spastin [12]: < 25%
inhibition at 20 µM [13]: ~85%
IC50 [14]: 14 ± 4.9 µM
Reduction of ATPase activity, Xl-katanin [15]: < 25%
